This is a sample that favours compounds with a hit; in the whole collection about 2.4% have one here.
NPY-Y2 PAM-ag: human NPY-Y2 potentiation or agonism, primary screen; P49146; activation, % at 3.6 µM; cells expressing NPY-Y2, potentiator/agonist read-out; 0.45% of 220,000 active; in the data active = activation above about 27%;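 also: cells stimulated with NPY near EC25 plus isoproterenol at EC100; 0% = vehicle plus submaximal agonist and 100% = vehicle plus saturating agonist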
S1P4 antag: blocks the human S1P4 receptor; O95977; S1P4-expressing cells, antagonist mode, reporter read-out; inhibition, % at 4.98 µM; 0.26% of 220,000 active; AID 1510; in the data active = inhibition above about 29%;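 also: 0% = wells stimulated with agonist and 100% = vehicle wells without agonist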
NPY1 pot ag: human NPY-Y1 potentiation or agonism, primary screen; NPY-Y1 expressing cells, potentiator/agonist activation; activation, % at 3.6 µM; 0.37% of 220,000 active; AID 1304; in the data active = activation above about 33%, passing the limit was not always enough;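 also: cells stimulated with NPY at EC10 then isoproterenol at EC100; 0% = low agonist plus stimulus and 100% = saturating agonist plus stimulus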
Target sequence (P25929 whole entry, looked up): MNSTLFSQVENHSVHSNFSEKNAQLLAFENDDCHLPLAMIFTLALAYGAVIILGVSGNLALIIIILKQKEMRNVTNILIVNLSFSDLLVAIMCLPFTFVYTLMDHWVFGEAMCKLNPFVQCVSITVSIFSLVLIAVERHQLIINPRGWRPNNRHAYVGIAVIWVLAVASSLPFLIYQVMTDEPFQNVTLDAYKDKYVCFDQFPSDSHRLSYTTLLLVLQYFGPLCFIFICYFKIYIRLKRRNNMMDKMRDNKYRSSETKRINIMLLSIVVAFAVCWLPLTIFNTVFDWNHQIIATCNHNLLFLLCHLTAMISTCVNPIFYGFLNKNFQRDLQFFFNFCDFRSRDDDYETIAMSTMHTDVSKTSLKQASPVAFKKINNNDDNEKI
NPY Y2 blocker: blocks the human neuropeptide Y Y2 receptor; NPY-Y2 expressing cells, antagonist mode; inhibition, % at 2.7 µM; 0.99% of 140,000 active; in the data active = inhibition above about 17%;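 also: 0% = vehicle with agonist challenge and 100% = reference antagonist with challenge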
S1P4 ag: activates the human S1P4 receptor; O95977; S1P4-expressing cell line, agonist reporter assay; activation, % at 4.98 µM; 0.35% of 220,000 active; AID 1509; in the data active = activation above about 11%;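 also: 0% = DMSO vehicle and 100% = reference agonist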
NPY-Y1 antag: antagonists of human neuropeptide Y receptor Y1 | AID 1040 | P25929 | inhibition, % at 3.6 µM | 1% of 200,000 active | HEK293-CNG Y1 cells, membrane potential fluorescence; NPY at EC95, then isoproterenol;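 active = inhibition above the campaign mean inhibition of all tested compounds plus 3 SD, cut at about 20% in these data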;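 also: 0% = DMSO wells given NPY plus isoproterenol and 100% = isoproterenol alone without NPY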
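Test system – HEK293 Y1/CNG channel cell line · Also added – NPY agonist 25 nM, then isoproterenol 1 µM plus Ro 20-1724 25 µM · Compound dosing – one concentration, 3.6 µM, in 0.4% DMSO · Schedule – compound incubation 1 h at room temperature, readout 45 min post-stimulation · Technique – fluorescence, membrane potential probe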
NPY-Y2 pot conf: human NPY-Y2 potentiation or agonism, confirmation. shares compounds with NPY-Y2 PAM-ag. AID 1539. activation, % at 3.6 µM. 20% of 450 active. cell-based NPY-Y2 potentiator/agonist assay; in the data active = activation above about 33%
NPY-Y1 counter: NPY-Y1 potentiation or agonism as NPY-Y2 counter-screen; shares compounds with NPY-Y2 PAM-ag; Y1 HEK293-CNG cells, membrane potential fluorescence; activation, % at 3.6 µM; 20% of 450 active; AID 1651; in the data active = activation above about 45%;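 also: cells stimulated with submaximal NPY then isoproterenol with phosphodiesterase inhibitor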
NPY-Y1 agonist 2: activates human NPY-Y1, counter-screen for NPY-Y2 potentiators; shares compounds with NPY-Y2 PAM-ag; HEK293 Y1-CNGC, membrane potential fluorescence, agonism; activation, % at 3.6 µM; 37% of 450 active; AID 1702;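 active = activation above the mean of DMSO-only control wells plus 3 SD, cut at about 18% in these data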;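 also: cells stimulated with 1 µM isoproterenol plus the PDE inhibitor Ro 20-1724; 0% = isoproterenol with DMSO and no NPY and 100% = 40 nM NPY; Y1 agonists lower the membrane potential dye signal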
CNGC inhibitor: counter-screen for NPY-Y2 potentiators: inhibitors of CNG channel activity; shares compounds with NPY-Y2 PAM-ag; 32% of 450 active; HEK293-CNG parental, isoproterenol cAMP, membrane potential fluorescence; inhibition, % at 3.6 µM;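 active = inhibition above the control-well mean plus 3 SD of those wells, cut at about 22% in these data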;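 also: 0% = DMSO with isoproterenol and 100% = DMSO without isoproterenol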
NPY-Y2 ag 2: NPY-Y2 agonism, counter-screen for Y2 potentiators | shares compounds with NPY-Y2 PAM-ag | HEK293 Y2/CNGC cells, membrane potential fluorescence, agonist mode | activation, % at 3.6 µM | 56% of 450 active | AID 1710;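 active = activation above the mean of solvent-only control wells plus 3 SD, cut at about 10% in these data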;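 also: cells stimulated by isoproterenol with no NPY added so direct agonism is tested; 0% = DMSO with isoproterenol alone and 100% = NPY at EC100 plus isoproterenol; agonism lowers probe fluorescence through less cAMP and CNG channel opening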
* = called active by the depositor; . = no result given.

SMILES	NPY-Y2 PAM-ag	S1P4 antag	NPY1 pot ag	NPY Y2 blocker	S1P4 ag	NPY-Y1 antag	NPY-Y2 pot conf	NPY-Y1 counter	NPY-Y1 agonist 2	CNGC inhibitor	NPY-Y2 ag 2
COCCCN1C(=O)CS/C1=N\S(=O)(=O)c1ccccc1	-11	-12	7	.	0	.	.	.	.	.	.
Cc1cccc(C)c1OCC(O)CNC(C)(C)C (configuration not stated)	41*	-15	19	1	0	3	12	13	9	12	13*
COc1cc2nc(NCC3CCCO3)n3nc(-c4cccnc4)nc3c2cc1OC (configuration not stated)	65*	-5	15	-2	-1	3	-1	8	1	4	9
Cc1ccc(Cn2cccc2/C=N/NC(=S)Nc2ccc(C)cc2)cc1	6	-1	-16	.	0	-4	.	.	.	.	.
COc1ccc(NC(=S)N/N=C/c2cccn2Cc2ccc(F)cc2)cc1	42*	-3	20	.	0	2	17	7	-2	2	5
O=C(COc1ncnc2ccccc12)c1ccc(Cl)cc1	2	1	-12	.	2	-4	.	.	.	.	.
Cc1ccc(S(=O)(=O)NNC(=O)c2ccoc2C)cc1	1	-16	18	.	1	.	.	.	.	.	.
COC(=O)/C(=C/c1cn(C(C)=O)c2ccccc12)[N+](=O)[O-]	61*	-7	35	.	0	.	18	32	25*	20	18*
O=Cc1c(OCc2ccccc2)ccc2ccccc12	3	-18	0	.	0	-4	.	.	.	.	.
C/C(N)=C(/C#N)C(=O)CSc1nnc(SCc2ccc(Cl)cc2)s1	21	-15	-8	7	1	-2	.	.	.	.	.
Cn1ccnc1C(O)(c1ccccc1)c1ccccc1	1	-12	6	.	1	.	.	.	.	.	.
N#C/C(=N\Nc1cccc(C(F)(F)F)c1)C(=O)c1ccsc1	51*	13	-23	.	-1	.	-13	-54	-28	-12	2
C/C(N)=C(/C#N)C(=O)CSc1nn(-c2ccc(Cl)cc2)c(=S)s1	35*	-12	10	.	1	-7	21	25	10	0	10.0*
CS(=O)(=O)Nc1ccc(C(=O)Nc2cccc([N+](=O)[O-])c2)cc1	-8	-5	-5	.	0	4	.	.	.	.	.
Cc1ccc(/C=N/NC(=O)c2ccc(Cn3cc([N+](=O)[O-])cn3)o2)cc1	-1	-9	4	1	0	2	.	.	.	.	.
COc1ccc(C2C(C#N)=C(N)N3C(=C2C#N)Sc2ccccc23)cc1 (configuration not stated)	27	-8	-8	-2	1	-3	.	.	.	.	.
CN1C/C(=N\S(=O)(=O)c2ccccc2)N(C)C1=O	101*	1	39	-1	1	10	-2	6	-1	1	0
CC1=CC(C)(C)N(C(=O)CSc2nnc(C)s2)c2ccc(C)cc21	2	-7	17	2	0	-1	.	.	.	.	.
CCOC(=O)c1[nH]c2ccc(F)cc2c1NC(=O)CN1CCN(C/C=C/c2ccccc2)CC1	38*	-23	29	-1	0	-2	67*	90*	68*	71*	53*
O=C(CNC(=O)c1ccc(S(=O)(=O)N2CCCCC2)cc1)N/N=C/c1ccco1	-16	4	3	.	0	2	.	.	.	.	.
CCCOP(=O)(OCCC)C(Nc1ccc(C(C)C)cc1)c1ccc([N+](=O)[O-])cc1 (configuration not stated)	35*	-14	28	13	-2	9	12	24	16	6	8
CCN(c1ccccc1)S(=O)(=O)c1ccc(Cl)c(NC(=O)CN2C(=O)NC3(CCCC3)C2=O)c1	-18	-7	13	.	0	.	.	.	.	.	.
CCc1ccc(NC(=S)N(Cc2ccc(Cl)cc2)Cc2ccc(C(=O)O)cc2)cc1	32*	-18	1	.	0	0	8	20	16	14	6
CC1Cc2cc(-c3csc(NC(=O)Cc4cccs4)n3)ccc2N1S(C)(=O)=O (configuration not stated)	44*	1	14	13	0	15	0	-16	-29	-18	-1
C/C=C/C(=O)N1c2ccc(C)cc2C(C)=CC1(C)C	97*	-4	-26	.	-1	.	-9	-2	-10	-11	-2
SMILES	NPY-Y2 PAM-ag	S1P4 antag	NPY1 pot ag	NPY Y2 blocker	S1P4 ag	NPY-Y1 antag	NPY-Y2 pot conf	NPY-Y1 counter	NPY-Y1 agonist 2	CNGC inhibitor	NPY-Y2 ag 2
COc1cc(C=O)ccc1OCC(=O)N1CCCC1	-3	-7	8	.	4	5	.	.	.	.	.
O=C(NNC(=O)c1ccc(Oc2ccc(C3SCCS3)cc2)o1)c1ccc(Cl)cc1	9	8	-5	.	-1	.	.	.	.	.	.
CCCOc1ccc(/C=N/NC(=O)c2ccc(Cn3cc([N+](=O)[O-])cn3)o2)cc1	41*	-10	-31	-3	-1	-2	0	2	-12	5	-1
CNC(=O)CCc1[nH]c2ccccc2c1Sc1ccccc1	26*	-3	6	-1	-2	2	12	21	14	14	23*
Nc1[nH]nc2c1NN(c1ccc(Cl)cc1Cl)N2	32*	-5	37	-6	0	-4	27	29	17	24*	21*
N#C/C(=C\Nc1ccccc1O)c1nc2ccccc2o1	31*	-10	15	0	1	2	25	37	29*	34*	18*
CCN(CC)CCCNc1nc2cc(OC)c(OC)cc2c2nc(-c3cccnc3)nn12	-18	-30	-14	4	0	-1	.	.	.	.	.
c1cc2c(cc1-c1csc(NNC3=NCCCCC3)n1)OCCO2	1	-4	7	.	2	6	.	.	.	.	.
CN(Cc1ccccc1NS(=O)(=O)c1ccc2ccccc2c1)C1CCCCC1	-14	11	1	.	0	8	.	.	.	.	.
CCC(=O)Nc1nc(-c2ccc3c(c2)CC(C)N3S(C)(=O)=O)cs1 (configuration not stated)	-13	-16	7	.	-2	-3	.	.	.	.	.
CC(=O)Nc1ccc(S(=O)(=O)N2CCC(n3cnc4cc(F)ccc43)CC2)cc1	35*	7	10	0	0	2	8	7	4	4	-5
Cc1nccc(-c2cccc(N/N=C(\C#N)C(=O)c3ccccc3)c2)n1	-28	-14	-4	.	0	.	.	.	.	.	.

Assay outcomes (PubChem BioAssay)
